An excerpt weighted towards active compounds, which were near 2.3% of everything screened.
TRPC6 act: mouse TRPC6 channel activators, primary screen, cell-based, HEK293, membrane potential dye. HEK293-TRPC6 membrane potential dye fluorescence; active compounds read high. B-score at 10 µM. 310,000 tested, 0.13% active. Short transient receptor potential channel 6 (Mus musculus), Q61143;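 active = B-score of the integrated fluorescence ratio above library mean plus 3 SD, and starting fluorescence ratio within library mean plus 5 SD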;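 note: higher score means more depolarization so channel activation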
TRPC4 inh: inhibitors of mouse TRPC4 channel, primary screen, Fluo4 calcium, HEK293 TRPC4beta/mu-opioid cells | B-score at 10 µM | DAMGO-evoked Fluo4 calcium flux; active compounds read low | Short transient receptor potential channel 4 (Mus musculus), Q9QUQ5 | 300,000 tested, 0.39% active;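 active = B-score over 3 SD under the library average, no early fluorescence shift, positive overall ratio signal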
Target sequence (Q9QUQ5 whole entry, looked up): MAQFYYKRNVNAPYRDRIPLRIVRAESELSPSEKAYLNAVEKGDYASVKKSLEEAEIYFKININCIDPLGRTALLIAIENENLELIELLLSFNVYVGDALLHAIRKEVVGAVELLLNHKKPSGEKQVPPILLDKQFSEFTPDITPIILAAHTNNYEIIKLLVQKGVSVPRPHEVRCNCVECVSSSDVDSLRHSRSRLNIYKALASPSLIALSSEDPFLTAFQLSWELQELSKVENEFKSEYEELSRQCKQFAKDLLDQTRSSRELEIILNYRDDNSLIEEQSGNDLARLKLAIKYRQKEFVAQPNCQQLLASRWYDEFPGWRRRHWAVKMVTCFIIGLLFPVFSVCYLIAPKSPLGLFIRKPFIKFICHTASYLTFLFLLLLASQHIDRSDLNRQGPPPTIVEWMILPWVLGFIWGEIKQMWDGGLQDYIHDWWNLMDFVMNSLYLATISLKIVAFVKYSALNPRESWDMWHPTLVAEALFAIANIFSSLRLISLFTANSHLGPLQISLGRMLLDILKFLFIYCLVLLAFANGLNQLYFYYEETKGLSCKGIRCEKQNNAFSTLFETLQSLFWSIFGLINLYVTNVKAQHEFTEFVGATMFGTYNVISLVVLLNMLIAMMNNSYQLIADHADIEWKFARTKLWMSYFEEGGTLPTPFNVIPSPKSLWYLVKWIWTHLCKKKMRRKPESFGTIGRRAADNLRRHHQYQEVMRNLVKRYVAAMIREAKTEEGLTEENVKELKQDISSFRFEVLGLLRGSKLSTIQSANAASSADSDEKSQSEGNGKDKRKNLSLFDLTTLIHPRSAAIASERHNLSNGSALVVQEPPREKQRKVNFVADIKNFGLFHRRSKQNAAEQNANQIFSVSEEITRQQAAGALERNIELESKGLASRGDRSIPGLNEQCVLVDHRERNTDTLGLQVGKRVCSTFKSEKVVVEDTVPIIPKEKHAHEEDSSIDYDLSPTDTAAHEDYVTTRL
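Material: HEK293 cells with stable TRPC4beta plus mu-opioid receptor expression / Probe or stimulus: DAMGO in two steps, submaximal then maximal / Compound: single concentration per test compound / Technique: kinetic Fluo4 fluorescence imaging of calcium influx / Read-out: per-well B score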
TRPC4 act: activators of mouse TRPC4 channel, primary screen, Fluo4 calcium, HEK293 TRPC4beta/mu-opioid cells; 310,000 tested, 0.49% active; Fluo4 calcium fluorescence; active compounds read high; AID 2237, 2010; B-score at 10 µM; Short transient receptor potential channel 4 (Mus musculus), Q9QUQ5;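 active = B-score above 5 SD of library B-scores, and initial fluorescence ratio not above library mean plus 5 SD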;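 note: positive B-score marks a calcium rise read as TRPC4 activation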
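System – HEK293 cells stably co-expressing mouse TRPC4beta and mu-opioid receptor · Signal – Fluo4 calcium-sensitive dye fluorescence, kinetic, 1 Hz baseline · Benchmarks – buffer (low) and maximal DAMGO (high) · Read-out – B score of integrated fluorescence ratio per well · Incubation – dye loading 45 min room temperature, 110 s kinetic read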
TRPC6 inh: mouse TRPC6 channel inhibitors, primary screen, cell-based, HEK293, membrane potential dye; Short transient receptor potential channel 6 (Mus musculus), Q61143; ACh-evoked depolarization; active compounds read low; B-score at 10 µM; 310,000 tested, 1.1% active;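 active = B-score under library mean minus 3 SD, initial fluorescence not abnormally high, positive integrated signal ratio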;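 note: B-score derived from integrated fluorescence ratio over the kinetic read; more negative B-score means stronger inhibition of depolarization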
TRPC4 PAM: positive allosteric modulators of TRPC4, primary screen, cell-based, mouse TRPC4beta, HEK293 mu-opioid, Fluo-4 calcium; 310,000 tested, 0.42% active; DAMGO EC20, Fluo-4 Ca2+ flux; active compounds read high; B-score at 10 µM; AID 2227, 2009; Short transient receptor potential channel 4 (Mus musculus), Q9QUQ5;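 active = B-score of calcium response area above 5 SD of library B-scores, with initial fluorescence ratio within 5 SD of library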
DNA FID counter: compounds displacing fluorescent DNA intercalator, primary screen, artefact control for HCV NS3 helicase inhibitor project, biochemical, FID fluorescence. inhibition, % at 7.9 µM. DNA fluorescent intercalator displacement. 290,000 tested, 0.17% active; in the data active = inhibition above about 37%;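 note: higher means more ethidium bromide displaced from hairpin DNA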
TRPC4 spec 2: second check of whether TRPC6 inhibitors also affect mouse TRPC4; inhibition, % at 10 µM; shares compounds with TRPC6 inh; 920 tested, 42% active; HEK293 TRPC4/MOR, membrane potential dye fluorescence; channel activated by saturating DAMGO dose;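 active = compounds whose fluorescence signal differed from control wells by over 3 SD, either direction, in both duplicate plates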
TRPC4 spec: mouse TRPC4 modulation by TRPC6 hits, confirmation, selectivity assay for TRPC6 inhibitor project, cell-based, HEK293 TRPC4/mu-opioid, membrane potential dye. shares compounds with TRPC6 inh. membrane potential fluorescence. activity change, negative = inhibition, % at 10 µM. 920 tested, 61% active. AID 2777, 2010;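 active = rise or fall in signal beyond 3 SD of buffer-only wells in both replicate plates, either sign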;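 note: integrated kinetic ratio of fluorescence range over baseline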
HEK293 MPD ctr 2-1: nonspecific membrane potential effects, parental HEK293, confirmation, counter-screen for TRPC6 inhibitor project, cell-based, second counter screen | shares compounds with TRPC6 inh | parental HEK293 membrane potential dye fluorescence; maximal acetylcholine challenge after compound addition | signal change vs control, % at 10 µM | 920 tested, 31% active | AID 2779, 2010;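 active = membrane potential signal moving either way by over 3 SD of the maximum-effect control, in both duplicate plates, meaning non-specific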
HEK293 MPD ctr-1: membrane potential modulation in parental HEK293, confirmation, counter-screen for TRPC6 inhibitor project, cell-based; parental HEK293 membrane potential dye fluorescence; 920 tested, 60% active; shares compounds with TRPC6 inh; AID 2780, 2010; membrane potential signal change, % at 10 µM;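 active = membrane potential signal shifting up or down by more than 3 SD of buffer-only wells, on both duplicate plates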
HEK293 MPD ctr-2: parental HEK293 membrane potential modulation, confirmation, counter-screen for TRPC6 modulator project, cell-based; 2,400 tested, 51% active; shares compounds with TRPC6 inh; membrane potential signal change, % at 10 µM; membrane potential dye fluorescence;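 active = membrane potential signal moves up or down beyond 5 SD from buffer-only wells, on both duplicate plates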
HEK293 MPD ctr 2-2: parental HEK293 nonspecific activity of TRPC6 modulators, second screen | shares compounds with TRPC6 inh | membrane potential dye fluorescence; after compound, maximal acetylcholine stimulation | inhibition, % at 10 µM | 2,400 tested, 14% active | AID 488926;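 active = membrane potential signal drops by more than 5 SD from the mean control signal, in both duplicate plates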
TRPC4/MOR mod: TRPC4 modulation by TRPC6 hit compounds, confirmation, selectivity assay for TRPC6 modulator project, cell-based, HEK293 TRPC4/mu-opioid, membrane potential dye, mouse; 2,400 tested, 69% active; membrane potential fluorescence; shares compounds with TRPC6 inh; percent change from control (negative = decrease, positive = increase), % at 10 µM; AID 488927, 2010;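 active = membrane potential signal moved up or down beyond 5 SD of buffer control wells, in both duplicate plates, actives on both sides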
TRPC4/MOR inh 2: second selectivity test of TRPC6 modulators against mouse TRPC4; shares compounds with TRPC6 inh; HEK293 TRPC4/mu-opioid, membrane potential dye fluorescence; stimulated with maximal-effect DAMGO; inhibition, % at 10 µM; 2,400 tested, 55% active;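 active = drop in membrane potential signal beyond 5 SD of the control wells in both duplicate plates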;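 note: TRPC4 counter screen for TRPC6 hits run under conditions tuned for TRPC6 not TRPC4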
TRPC6 inh conf: mouse TRPC6 channel inhibitors, confirmation, HEK293 cells, membrane potential dye, duplicate; shares compounds with TRPC6 inh; ACh-evoked depolarization; inhibition, % at 10 µM; 3,300 tested, 43% active;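 active = fluorescence ratio falls more than 5 SD below the full-stimulation control mean, in both duplicate runs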;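 note: integrated fluorescence ratio of peak minus minimum over baseline after agonist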
TRPC6 act confirm: mouse TRPC6 channel activators, confirmation, HEK293 cells, membrane potential dye, duplicate. shares compounds with TRPC6 inh. HEK293-TRPC6 membrane potential dye fluorescence, FDSS. activation, % at 10 µM. 2,800 tested, 11% active. AID 488961, 2010;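 active = ratio signal rise beyond 5 SD above unstimulated control wells' mean, seen in both duplicate runs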
Each line names hits and unclear results; the compound was inactive in the other large screens (follow-up assays come after a bar, where shown).

CCN1CCN(Cc2cc(=O)oc3cc4c(cc23)CCC4)CC1	TRPC6 inh -5.07 | HEK293 MPD ctr-2 -70.0% | HEK293 MPD ctr 2-2 inactive | TRPC4/MOR mod -8.0% | TRPC4/MOR inh 2 40.0% | TRPC6 inh conf inactive | TRPC6 act confirm inactive
CCCCn1c(N)c(N(CC(C)C)C(=O)c2cccc(OCc3ccccc3)c2)c(=O)[nH]c1=O	none (no result: DNA FID counter)
Cn1cnc2cc(NC(=O)c3ccc(Cl)cc3)ccc21	TRPC6 inh -5.32 | HEK293 MPD ctr-2 inactive | HEK293 MPD ctr 2-2 inactive | TRPC4/MOR mod -11.0% | TRPC4/MOR inh 2 inactive | TRPC6 inh conf inactive | TRPC6 act confirm inactive
Cc1cc2oc(=O)cc(CN3CCOCC3)c2cc1Cl	none
O=C1N/C(=C/c2ccc(N3CCOCC3)o2)C(=O)N1c1cccc(Cl)c1	TRPC6 act 19 | HEK293 MPD ctr-2 120% | HEK293 MPD ctr 2-2 inactive | TRPC4/MOR mod 34% | TRPC4/MOR inh 2 inactive | TRPC6 inh conf inactive | TRPC6 act confirm inactive
O=C(CSc1ccccn1)N1CCN(C(=O)CSc2ccccn2)CC1	none (no result: DNA FID counter)
N#CCCN(C(=O)COC(=O)CCc1c[nH]c2ccccc12)c1ccccc1	none (no result: DNA FID counter)
CN1CCN(c2nc(-c3cccnc3)nc3ccccc23)CC1	TRPC6 inh -8.1 | HEK293 MPD ctr-2 -320% | HEK293 MPD ctr 2-2 69% | TRPC4/MOR mod -57% | TRPC4/MOR inh 2 66% | TRPC6 inh conf 56% | TRPC6 act confirm inactive
CCOc1ccc(CN(CC)C(=O)Cc2c[nH]c3ccccc23)cc1OC	none
COc1ccc(CCC(C)NC2C3CC4CC(C3)CC2C4)cc1 (configuration not stated)	TRPC6 inh -8.5 | TRPC4 spec 2 66% | TRPC4 spec 37% | HEK293 MPD ctr 2-1 -12% | HEK293 MPD ctr-1 21% | TRPC6 inh conf 94%
COc1ccc(/C=C2/C(=N)N3N=C(CC(=O)N4CCCC4)SC3=NC2=O)cc1	TRPC6 act 12 | HEK293 MPD ctr-2 163% | HEK293 MPD ctr 2-2 inactive | TRPC4/MOR mod 24% | TRPC4/MOR inh 2 inactive | TRPC6 inh conf inactive | TRPC6 act confirm 84%
O=C(CN1CCN(S(=O)(=O)c2ccc(Br)cc2)CC1)N/N=C/c1cccs1	none
Cc1nn2c(NCCCN(C)C)c3c(nc2c1-c1ccccc1)CCC3	TRPC6 inh -7.94 | HEK293 MPD ctr-2 -167.0% | HEK293 MPD ctr 2-2 inactive | TRPC4/MOR mod -30.5% | TRPC4/MOR inh 2 55.0% | TRPC6 inh conf inactive | TRPC6 act confirm inactive
CC1CCCC(NC(=O)c2cccc(S(=O)(=O)N3CCN(c4ccccc4)CC3)c2)C1C (configuration not stated)	none (no result: DNA FID counter)
c1ccc(CN2C3=NCCCN3c3ccccc32)cc1	none
COc1cc(NC(C)CCc2ccccc2)cc(OC)c1OC (configuration not stated)	none
CC(=O)c1ccc(NC(=O)CCNC(=O)c2ccc(Cl)cc2)cc1	none
COCC(C)NC(=O)c1ccc(CN2CCc3ccccc3C2)cc1 (configuration not stated)	TRPC6 inh -6.9 | TRPC4 spec 2 inactive | TRPC4 spec inactive | HEK293 MPD ctr 2-1 inactive | HEK293 MPD ctr-1 0.8% | TRPC6 inh conf inactive | TRPC6 act confirm inactive
Cc1cc(C)c(OCCCCCn2ccnc2)c(C)c1	none
O=C(NC(Nc1ncc(S(=O)(=O)c2ccc([N+](=O)[O-])cc2)s1)(C(F)(F)F)C(F)(F)F)c1ccc(Cl)cc1	TRPC6 inh -8.16 | TRPC4 spec 2 65.0% | TRPC4 spec 9.8% | HEK293 MPD ctr 2-1 inactive | HEK293 MPD ctr-1 5.0% | TRPC6 inh conf 67.6% | TRPC6 act confirm inactive
CCc1nnc(NC(=O)CSC(=S)N2CCOCC2)s1	TRPC6 inh -6.9 | HEK293 MPD ctr-2 inactive | HEK293 MPD ctr 2-2 inactive | TRPC4/MOR mod inactive | TRPC4/MOR inh 2 inactive | TRPC6 inh conf inactive | TRPC6 act confirm inactive
CCC(=O)c1ccc(OCC(O)CNCc2ccc(F)cc2)cc1 (configuration not stated)	none

Compound activity (PubChem)
